# Bioassay records: PubChem, Broad Institute
# The full list was thinned out, with hits kept by preference.
# INS-1E ATP HTS – INS-1E beta cell protection from cytokine death; INS-1E cytokine-induced death, ATP luminescence, 48 h; normalised: neutral wells 0, positive control 100; protection from cytokine-induced ATP loss, % at 10 µM; 20,000 compounds, 0.1% hits;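 active = mean replicate protection from cytokine-induced ATP loss at least 50% and at least 75% of replicates each reaching 50%; inconclusive = meets only one of the two criteria, mean or replicate share; inactive = fails both the mean and replicate share criteria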
#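 assay system = INS-1E rat insulinoma cells | amount = 8000 cells per well | medium = phenol-red-free RPMI with 5% fetal bovine serum | doses = one compound concentration, pin transfer | timing = 48 h cytokine plus compound treatment, 10 min reagent incubation | also added = IL-1β, TNF-α and IFN-γ cytokine mix | signal = CellTiter-Glo luminescence measuring cellular ATP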
# A1 apoptosis 2 – compounds inhibiting A1, read as caspase activation; MEF A1-2A-BIM cells, caspase-Glo luminescence, 3 h; percent of clofoctol response, DMSO zero; caspase activation, % (no concentration beside the values); 24,000 tested, under 10 active; in the data active = caspase activation above about 5.9%; inconclusive = no clear call, values can overlap the other calls; inactive = below about 2.2%
#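 System: mouse embryonic fibroblasts co-expressing A1 and BIM (A1-2A-BIM), primed for A1 dependence; amount: 2500 cells/well; doses: 50 nL pinned compound; schedule: cells settled overnight, compound exposure 3 h at 37 °C, 5% CO2; detection: Caspase-Glo 3/7 luminescence, 1 h at room temperature; read-out: Caspase-3/7 activation, seen as rise in luminescence signal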
# T cruzi intra – intracellular Trypanosoma cruzi inhibition. intracellular Trypanosoma cruzi in host cells, plate reader. activity score (inhibition), % at 5.01 µM. 22,000 compounds, 4.9% hits; in the data active = activity score above about 55%; inconclusive = no clear call, values can overlap the other calls;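 also: parasites and compound incubated about four days before reading; 0% = median of neutral control wells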
# The depositor's hits bear a star; ? = inconclusive; . = no result shown.
SMILES,INS-1E ATP HTS,A1 apoptosis 2,T cruzi intra
C[C@H](CO)N1C[C@H](C)[C@H](CN(C)C(=O)Nc2ccc(C(F)(F)F)cc2)Oc2c(NC(=O)c3ccc(-c4nccs4)cc3)cccc2C1=O,-55.3,.,?
O=C(NO)c1ccc(C(=O)N/N=C/c2cccc(O)c2)cc1,2.8,-1.4,0.5
O=C(CCCCC(=O)N/N=C/c1cc(O)ccc1O)NO,41.2,0.3,12.9
C[C@@H]1CN([C@@H](C)CO)C(=O)Cc2cc(NC(=O)Nc3ccc(F)cc3)ccc2O[C@@H]1CN(C)Cc1ccc(-c2ccccc2)cc1,-6.0,-0.7,61.0*
C[C@H]1CN([C@@H](C)CO)C(=O)c2cccc(NC(=O)c3nc4ccccc4s3)c2O[C@H]1CN(C)C(=O)Nc1ccc(C(F)(F)F)cc1,-72.7,-0.5,78.6*
O=C(N/N=C\c1ccc2ccccc2c1O)c1ccccc1O,-129.8,.,62.0*
C=CCC/C=N/NC(=O)CCCCCCC(=O)Nc1ccccc1O,4.5,-1.1,-5.4
O=C(CCCCC(=O)N/N=C/c1cccc(O)c1)NO,-1.3,.,-22.1
C[C@H](CO)N1C[C@H](C)[C@H](CN(C)S(=O)(=O)c2ccc(F)cc2)Oc2c(NC(=O)CCCCCC(=O)Nc3ccccc3N)cccc2C1=O,7.2,.,63.4*
C[C@H]1CN([C@@H](C)CO)C(=O)c2cccc(NC(=O)NC3CCCCC3)c2O[C@@H]1CN(C)Cc1ccc(-c2ccccc2)cc1,-10.0,-0.2,35.5
O=C(N/N=C/c1cccs1)c1ccccc1O,-18.0,.,-14.2
C[C@H](CO)N1C[C@H](C)[C@H](CN(C)S(=O)(=O)c2cccc(F)c2)Oc2ncc(-c3cccc(C(F)(F)F)c3)cc2C1=O,.,.,59.5*
COC(=O)CCCCCCC(=O)N/N=C/c1cccc2ccccc12,6.2,.,16.2
Cc1noc(C)c1NC(=O)Nc1ccc2c(c1)C(=O)N([C@@H](C)CO)C[C@@H](C)[C@@H](CN(C)CC1CCCCC1)OCCCC[C@@H](C)O2,.,0.1,.
COc1ccc(S(=O)(=O)N(C)C[C@H]2Oc3c(NC(=O)c4nc5ccccc5s4)cccc3C(=O)N([C@@H](C)CO)C[C@H]2C)cc1,-19.4,.,30.2
NC(=O)COc1ccc(/C=N/NC(=O)c2cccc(C(=O)NO)c2)cc1,-6.2,.,4.6
C[C@H]1CN([C@@H](C)CO)C(=O)Cc2cc(NC(=O)Nc3ccccc3)ccc2O[C@H]1CN(C)Cc1ccc(-c2ccccc2)cc1,7.7,0.0,-17.6
Cc1noc(C)c1NC(=O)Nc1cccc2c1O[C@@H](CN(C)Cc1ccc(-c3ccccc3)cc1)[C@H](C)CN([C@@H](C)CO)C2=O,-5.8,-0.7,20.7
C[C@@H]1CN([C@@H](C)CO)C(=O)Cc2cc(NC(=O)Nc3ccc(C(F)(F)F)cc3)ccc2O[C@H]1CN(C)S(=O)(=O)c1ccc(Cl)cc1,.,0.5,.
C[C@H](CO)N1C[C@H](C)[C@H](CN(C)S(=O)(=O)c2ccc(F)cc2)Oc2ncc(-c3cccc(F)c3)cc2C1=O,.,0.2,27.6
Cc1ccc(S(=O)(=O)N(C)C[C@H]2Oc3c(NC(=O)c4nc5ccccc5s4)cccc3C(=O)N([C@@H](C)CO)C[C@@H]2C)cc1,-12.1,.,74.7*
C[C@@H]1CN([C@H](C)CO)C(=O)c2cccc(NC(=O)c3nc4ccccc4s3)c2O[C@@H]1CN(C)C(=O)Nc1ccc(F)cc1,-5.1,.,12.7
C[C@H](CO)N1C[C@H](C)[C@@H](CN(C)S(=O)(=O)c2ccc(Cl)cc2)Oc2c(NC(=O)Nc3ccccc3)cccc2C1=O,0.7,-0.3,67.6*
COc1ccc(S(=O)(=O)N(C)C[C@H]2Oc3ccc(NC(=O)Nc4cccc5ccccc45)cc3C(=O)N([C@@H](C)CO)C[C@H]2C)cc1,-9.5,.,61.7*
O=C(CCCCCC(=O)Nc1ccccc1O)N/N=C/c1ccc(O)cc1O,-1.4,-1.3,22.0
SMILES,INS-1E ATP HTS,A1 apoptosis 2,T cruzi intra
C[C@@H]1CN([C@H](C)CO)C(=O)c2cccc(NC(=O)c3ccncc3)c2O[C@H]1CN(C)Cc1ccncc1,4.4,0.9,-16.0
CCN(CC)c1ccc(/C=N/NC(=O)c2ccccc2O)c(O)c1,.,-9.0,.
C[C@H](CO)N1C[C@H](C)[C@H](CN(C)C(=O)Nc2ccccc2)Oc2ncc(C#Cc3cccc(F)c3)cc2C1=O,-13.3,-0.5,29.8
C[C@@H]1CN([C@H](C)CO)C(=O)Cc2cc(NC(=O)Nc3ccc(C(F)(F)F)cc3)ccc2O[C@@H]1CN(C)S(=O)(=O)c1cccs1,1.4,.,65.7*
C[C@@H]1CN([C@@H](C)CO)C(=O)c2cccc(NC(=O)c3nc4ccccc4s3)c2O[C@@H]1CN(C)S(=O)(=O)c1ccc(F)cc1,-11.0,-1.0,34.7
O=C(CCCCCCC(=O)N/N=C/c1ccc(Br)o1)NO,.,-0.1,.
C=CC[C@]1(C(=O)NCCCOC)N=C(c2ccc(OCCCO)cc2)O[C@H]1c1ccccc1,.,-0.2,.
O=C(CCCCCCC(=O)Nc1ccccc1O)N/N=C/C1=CCCCC1,0.4,-2.3,-7.3
COc1ccc(NC(=O)Nc2ccc3c(c2)CC(=O)N([C@H](C)CO)C[C@@H](C)[C@@H](CN(C)Cc2ccc(C(F)(F)F)cc2)O3)cc1,-10.6,.,66.6*
C[C@@H]1CCCCO[C@@H](CN(C)Cc2ccc(C(F)(F)F)cc2)[C@@H](C)CN([C@H](C)CO)C(=O)c2cc(NC(=O)Nc3ccc4c(c3)OCO4)ccc2O1,-12.8,-1.1,70.4*
C[C@H](CO)N1C[C@H](C)[C@H](CN(C)S(=O)(=O)c2ccc(F)cc2)Oc2c(NS(=O)(=O)c3ccc(F)cc3)cccc2C1=O,-5.0,0.6,61.3*
C[C@@H]1CCCCO[C@H](CN(C)C(=O)Nc2ccc(C(F)(F)F)cc2)[C@@H](C)CN([C@H](C)CO)C(=O)c2cc(NS(=O)(=O)c3cccs3)ccc2O1,0.2,.,.
C[C@@H]1CN([C@@H](C)CO)C(=O)c2cccc(NC(=O)NC3CCCCC3)c2O[C@@H]1CN(C)Cc1ccc(Oc2ccccc2)cc1,-53.3,.,63.8*
C[C@H](CO)N1C[C@H](C)[C@H](CN(C)Cc2ccc3c(c2)OCO3)Oc2c(NC(=O)Nc3ccc(F)cc3)cccc2C1=O,-22.0,.,49.8
C[C@@H]1CN([C@@H](C)CO)C(=O)Cc2cc(NC(=O)Nc3ccc4c(c3)OCO4)ccc2O[C@@H]1CN(C)Cc1ccc(Oc2ccccc2)cc1,-21.7,.,65.4*
N#Cc1ccc(/C=N/NC(=O)CCCCCCC(=O)NO)cc1,.,1.4,.
C[C@H]1CN([C@@H](C)CO)C(=O)c2cccc(NC(=O)Nc3ccc(C(F)(F)F)cc3)c2O[C@@H]1CN(C)C(=O)Nc1ccc(C(F)(F)F)cc1,-58.4,-0.2,46.7
C[C@H]1CN([C@@H](C)CO)C(=O)Cc2cc(NS(=O)(=O)c3cccs3)ccc2O[C@H]1CN(C)Cc1ccc(C(=O)Nc2ccccc2N)cc1,23.3,0.5,67.9*
